From the array DNA melting data of Ke et al. (doi:10.1101/2024.01.08.574731) come the findings set out here.

Data set [1] can be described thus: melting temperature; fluorescence melt of hairpins on a sequencing array, two-state fit, raised by 9.35 °C to match UV melts. The conditions noted are these: sodium 0.088 M. Summed up: (§1)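 Folding enthalpy and melting temperature come from bootstrapped two-state fits to Cy3 fluorescence of library hairpins carrying annealed Cy3 and quencher oligos on a sequenced MiSeq flow cell. Imaging was done in 50 mM Na-HEPES pH 8.0, 25 mM NaCl, stepping by 2.5 °C up to 60 °C, and signals were normalised to pre-quench Cy3 and to control constructs. Results of four replicates were combined by inverse variance, and fitted temperatures were raised by 9.35 °C to match UV melts.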

Data set [2] in a line: folding enthalpy; higher = less favourable; fluorescence melt of hairpins on a sequencing array, two-state fit. The following applies: sodium 0.088 M. The procedure, abridged:
as §1

As to GATTGCGGAAACGCAGTC ((.((((....)))).)), in data set [1], the Tm stood at 49.6 °C. Besides, in data set [2], the folding enthalpy is -25.2 kcal/mol.
The matching figures for GATTGGCGAAAGCCTATC (((.(((....))).))): 48.8 °C and -19.8 kcal/mol.
As for GATTGGGGAAACTCAATC (((((.(....).))))), the Tm in data set [1] was found to be 41.9 °C. In addition, in data set [2], the folding enthalpy is -33.5 kcal/mol.
The matching figures for GATTGGGGAAACTCGATC (((.(.(....).).))): 30 °C and -15.4 kcal/mol.
The like results for GATTGTGGAAACACGATC (((.(((....))).))) were, in that order, 48.1 °C and -31.7 kcal/mol.
The matching figures for GATTTACGAAAGTACATC (((.(((....))).))): 35.6 °C and -19.9 kcal/mol.
Consider GATTTACGAAAGTATATC (((.(((....))).))), for which the Tm in data set [1] amounted to 35.6 °C. The folding enthalpy in data set [2] is -24.2 kcal/mol.
On to GATTTAGGAAACTAAATC (((((((....))))))), for which the Tm in data set [1] came out at 48 °C. For the same sequence, in data set [2], the folding enthalpy was -42.9 kcal/mol.
The like results for GATTTAGGAAACTAAGTC ((.((((....)))).)) were, in that order, 29.6 °C and -8.37 kcal/mol.
The matching figures for GATTTCGCGAAAGCGATC (((..(((....)))))): 17.8 °C and -5.88 kcal/mol.
In the case of GATTTGCGAAAGCATATC (((.(((....))).))), in data set [1], the Tm was 43.1 °C. In data set [2], the folding enthalpy was -22.9 kcal/mol.
The like results for GATTTGGCGAAAGCCATC (((..(((....)))))) were, in that order, 26.1 °C and -6.61 kcal/mol.
The like results for GATTTGGGAAACCAAATC (((((((....))))))) were, in that order, 55 °C and -40.9 kcal/mol.
The like results for GCAAAACGAAAGTTCTGC (((.(((....))).))) were, in that order, 40.7 °C and -27.8 kcal/mol.
On to GCAAAATCGAAAGATTGC (((..(((....)))))), for which the Tm in data set [1] was determined as 38.5 °C. Further, in data set [2], the folding enthalpy is -20.6 kcal/mol.
The matching figures for GCAAACCGAAAGGTTGC (((.(((....)))))): 57.2 °C and -29.1 kcal/mol.
The matching figures for GCAAACGAAAGTTAGTGC ((((((....)))..))): 32.9 °C and -19.7 kcal/mol.
As for GCAAACGAAAGTTTATGC ((((((....)))..))), the Tm in data set [1] turned out to be 31.9 °C. Besides, the folding enthalpy in data set [2] is -17.2 kcal/mol.
The like results for GCAAACGGAAACGTCTGC (((.(((....))).))) were, in that order, 44.7 °C and -25.2 kcal/mol.
On to GCAAACGGAAACGTTCAC (..((((....))))..), for which, in data set [1], the Tm amounted to 24.7 °C. In data set [2], the folding enthalpy is -8.17 kcal/mol.
For GCAAACGGAAACGTTCGC ((.((((....)))).)), in data set [1], the Tm turned out to be 46.4 °C. Besides, the folding enthalpy in data set [2] was -29.7 kcal/mol.
The matching figures for GCAAAGCGAAAGCAATGC (((..((....))..))): 34.5 °C and -12.1 kcal/mol.
The like results for GCAAAGCGAAAGCCTTGC ((((.((....)).)))) were, in that order, 53 °C and -22.1 kcal/mol.
The matching figures for GCAAAGCGAAAGCGTAGC ((.(.((....)).).)): 55.9 °C and -17.1 kcal/mol.
For GCAAAGCGAAAGCGTGGC ((.(.((....)).).)), in data set [1], the Tm stood at 50.6 °C. Moreover, in data set [2], the folding enthalpy is -15.9 kcal/mol.
The like results for GCAAAGCGAAAGCGTTGC ((((.((....)).)))) were, in that order, 65 °C and -26.3 kcal/mol.
The matching figures for GCAAAGCGAAAGCTAAGC ((..(((....)))..)): 40.3 °C and -12.6 kcal/mol.
The matching figures for GCAAAGCGAAAGCTGAGC ((..(((....)))..)): 55.9 °C and -18.5 kcal/mol.
Regarding GCAAAGCGAAAGCTGGGC ((..(((....)))..)), in data set [1], the Tm worked out at 55.6 °C. Also, the folding enthalpy in data set [2] was -18.9 kcal/mol.
The matching figures for GCAAAGGAAACTTTGC ((((((....)))))): 55.3 °C and -31.2 kcal/mol.
The like results for GCAAATCGAAAGATATGC (((.(((....))).))) were, in that order, 45.1 °C and -29.4 kcal/mol.
The matching figures for GCAAATCGAAAGATCTGC (((.(((....))).))): 40.4 °C and -28.3 kcal/mol.
For GCAAATCGAAAGATTGC (((.(((....)))))), the Tm in data set [1] was found to be 48.9 °C. Further, the folding enthalpy in data set [2] was -24 kcal/mol.
As to GCAAATGGAAACACTTGC ((((.((....)).)))), in data set [1], the Tm was found to be 33.9 °C. Moreover, the folding enthalpy in data set [2] is -31.5 kcal/mol.
The matching figures for GCAACACCGAAAGGTTGC (((..(((....)))))): 49.8 °C and -22.6 kcal/mol.
With GCAACACGAAAGTGCTGC (((.(((....))).))), the Tm in data set [1] was determined as 54.8 °C. Further, in data set [2], the folding enthalpy is -48.4 kcal/mol.
Turning to GCAACAGCGAAAGCTTGC (((..(((....)))))), the Tm in data set [1] was 46.6 °C. In addition, the folding enthalpy in data set [2] was -19.5 kcal/mol.
The matching figures for GCAACCGAAAGGTAGTGC ((((((....)))..))): 41.2 °C and -20.1 kcal/mol.
For the sequence GCAACCGGAAACGATTGC ((((.((....)).)))), the Tm in data set [1] worked out at 47.4 °C. The folding enthalpy in data set [2] is -31.5 kcal/mol.
The like results for GCAACGCGAAAGCCTTGC ((((.((....)).)))) were, in that order, 47.9 °C and -21.5 kcal/mol.
The like results for GCAACGCGAAAGCGACGC ((..(((....)))..)) were, in that order, 48.5 °C and -15.9 kcal/mol.
With GCAACGCGAAAGCGCCGC ((..(((....)))..)), in data set [1], the Tm worked out at 40.8 °C. Also, the folding enthalpy in data set [2] was -9.13 kcal/mol.
The like results for GCAACGCGAAAGCGTCGC ((.((((....)))).)) were, in that order, 64.7 °C and -22.2 kcal/mol.
The matching figures for GCAACGCGAAAGCTCTGC (((..((....))..))): 34.6 °C and -9.33 kcal/mol.
The matching figures for GCAACGGCGAAAGCCTGC (((..(((....)))))): 47 °C and -15.2 kcal/mol.
Turning to GCAACTGGAAACAGTCGC ((.((((....)))).)), the Tm in data set [1] turned out to be 45.9 °C. Besides, the folding enthalpy in data set [2] is -33 kcal/mol.
The like results for GCAAGACGAAAGTCATGC (((.(((....))).))) were, in that order, 54.4 °C and -32.2 kcal/mol.
The matching figures for GCAAGAGGAAACTCCTGC (((.(((....))).))): 35.2 °C and -18.2 kcal/mol.
Regarding GCAAGCACGAAAGTGTGC (((..(((....)))))), the Tm in data set [1] stood at 40.4 °C. In data set [2], the folding enthalpy is -16 kcal/mol.
The matching figures for GCAAGCGAAAGCTAGTGC ((((((....)))..))): 39.9 °C and -17.8 kcal/mol.
With GCAAGCGGAAACGTTTGC ((((.((....)).)))), in data set [1], the Tm turned out to be 53.5 °C. For the same sequence, the folding enthalpy in data set [2] is -38.5 kcal/mol.
The matching figures for GCAAGGCCGAAAGGCTGC (((..(((....)))))): 51.6 °C and -14.8 kcal/mol.
The matching figures for GCAAGGCGAAAGCATTGC ((((.((....)).)))): 67.2 °C and -38.2 kcal/mol.
As for GCAAGGCGAAAGCCTAGC ((.((((....)))).)), the Tm in data set [1] came out at 61.7 °C. Besides, the folding enthalpy in data set [2] is -18.4 kcal/mol.
The matching figures for GCAAGGCGAAAGCCTGC (((.(((....)))))): 66.5 °C and -19.8 kcal/mol.
The like results for GCAAGGCGAAAGCGGTGC (((..((....))..))) were, in that order, 47.1 °C and -21.2 kcal/mol.
The matching figures for GCAAGGCGAAAGCGTCGC ((.(.((....)).).)): 40.7 °C and -15.4 kcal/mol.
As to GCAAGGCGAAAGCTTAGC ((.(.((....)).).)), the Tm in data set [1] was 38.8 °C. The folding enthalpy in data set [2] is -13.6 kcal/mol.
The like results for GCAAGGGCGAAAGCCTGC (((..(((....)))))) were, in that order, 50.9 °C and -14 kcal/mol.
The matching figures for GCAAGGGGAAACCCTTAC (.(((((....))))).): 33.6 °C and -14.3 kcal/mol.
The like results for GCAAGTACGAAAGTATGC (((..(((....)))))) were, in that order, 33.4 °C and -19 kcal/mol.
On to GCAAGTCGAAAGACTGC (((.(((....)))))), for which the Tm in data set [1] came out at 57.1 °C. Moreover, the folding enthalpy in data set [2] is -25.8 kcal/mol.
Turning to GCAAGTGAAAACTTGC ((((((....)))))), the Tm in data set [1] stood at 61.5 °C. Further, the folding enthalpy in data set [2] is -35.4 kcal/mol.
Regarding GCAAGTGCGAAAGCATGC (((..(((....)))))), the Tm in data set [1] stood at 44.5 °C. Also, the folding enthalpy in data set [2] was -14 kcal/mol.
The matching figures for GCAAGTGGAAACATTTGC ((((.((....)).)))): 45.9 °C and -29.8 kcal/mol.
As for GCAAGTGGAAACGTTTGC ((((..(....)..)))), the Tm in data set [1] worked out at 34.4 °C. In addition, the folding enthalpy in data set [2] was -20.4 kcal/mol.
The like results for GCAATACGAAAGTATGC (((.(((....)))))) were, in that order, 50.6 °C and -29.4 kcal/mol.
The matching figures for GCAATAGCGAAAGCTTGC (((..(((....)))))): 48.7 °C and -24.7 kcal/mol.
The like results for GCAATAGGAAACTACTGC (((.(((....))).))) were, in that order, 29.8 °C and -14.5 kcal/mol.
For the sequence GCAATCGAAAGATATGC ((((((....))).))), the Tm in data set [1] stood at 36.3 °C. For the same sequence, the folding enthalpy in data set [2] was -21.1 kcal/mol.
For the sequence GCAATCGAAAGATGGTGC ((((((....)))..))), the Tm in data set [1] was found to be 36.3 °C. In data set [2], the folding enthalpy was -21.2 kcal/mol.
The matching figures for GCAATCGAAAGATTTGC ((((((....))).))): 44.2 °C and -27.6 kcal/mol.
The like results for GCAATCGGAAACGATTGC (((((((....))))))) were, in that order, 69.2 °C and -41.9 kcal/mol.
